Experimental data as given in the RNAGym collection of RNA variant scans (doi:10.1126/science.aae0568).
Variants at the floor of the assay were thinned out.

B1: tRNA (parent)
chain: GUUCCGUUGGCGUAAUGGUAACGCGUCUCCCUCCUAAGGAGAAGACUGCGGGUUCGAGUCCCGUACGGAACG

Variants of: B1
Experiment: yeast fitness relative to wild type (ratio to wild type); higher = fitter; tRNA-Arg(CCU), competitive growth, 37 C, YPD
Outline: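 Amplicons of the tRNA-Arg(CCU) gene were sequenced, 100-nucleotide paired-end, from the start population and from each end population of a pooled yeast competition. The competition, in six parallel replicates, lasted 24 hours in YPD at 37°C. Fitness relative to wild type was calculated from changes in genotype frequencies. Genotypes had to have ≥ 100 starting reads, and estimates < 0.5 were set to 0.5.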

| Variant | yeast fitness |
| --- | --- |
| GUUCCGUUGGCGUAAUGGUAACGGGUCUCCCUGCUCCGGAGCAGGCUGCGGGUUCGAGUCCCGUUCGGAACG | ≤ 0.5 |
| GUUCCGUUGGCGUAAUGGUAACGGGUCUACCUCCUAAGGAGAUGACUGCGGGUUCGAGUCCCGUACGGAACG | ≤ 0.5 |
| GUUCCGUUGGCGUAAUGGUAACGGGUCUACCUCCUAAGGGGAAGACUGCCGGUUCGAGUCCCGUACGGAACG | ≤ 0.5 |
| GUUCCGUUGGCGUAAUGGUAACGGGUCUCCCUCCUAAGGAGAAGACUGCGGGUUCGAGUCCCGUACGGAUCG | 0.639 |
| GUUCCGUUGGCGUAAUGGUAACGGGUCUGCCUACUAAGGAGAAGACUACGGGUUGGAGUCCCGUACGGAACG | ≤ 0.5 |
| GUUCCGUUGGCGUAAUGGUAACGGGUUUCCCUUCUAAGGAGAAGGCUGCCGGUUCGAGUCCCGUACGAAACG | ≤ 0.5 |
| GUUCCGUUGGCGUAAUGGUAACGGGUCUCCCUACUAAGGAGAAGACUGCGGGUUCGAGUCCAGUACGGAACG | ≤ 0.5 |
| GUUCCGUUGGCGUAAUGGUAACGGGUUUGCCUCGUGAGGAGAUGACUGCGGGUUCGAGUCCCGUACGGAACG | ≤ 0.5 |
| GUUCCGUUGGCGUAAUGGUAACGGGUUUCCCUCCUAAGGAGAAGACUGCGCGUUCGAGUCCCGAACGGAACG | ≤ 0.5 |
| GUUCCGUUGGCGUAAUGGUAACGGGUCUCACUCCUAAGGAGAACACCGCGGGUUCGAGACCCGUACGGAACG | ≤ 0.5 |
| GUUCCGUUGGCGUAAUGGUAACGGGUCUCGCUCCUAAGGAGAAGACUGCGGGUUCGAGUCCCGUACGGAGCG | 0.638 |
| GUUCCGUUGGCGUAAUGGUAACGGGUCUCCCUCCUAAGGAGAAGACUGCGGGUUCGAGUCCCGUACGGGACG | 0.503 |
| GUUCCGUUGGCGUAAUGGUAACGGGUCUCCCUCCUAAGGAGAAGACUGCGGGUUCGAGUCCCGUACGGUACG | 0.658 |
| GUUCCGUUGGCGUAAUGGUAACGGGUCUCCUUGCUAAGGAGCUGACUGCGGGUUCGAGUCCCGUACGGAACG | 0.574 |
| GUUCCGUUGGCGUAAUGGUAACGGGUUUCCCUUCUAAGGAGAAGACUACCGGUUCGAGUCCCGUACGAAACG | ≤ 0.5 |
| GUUCCGUUGGCGUAAUGGUAACGGGUCUGCCUCCUAAGGAGAAGACUGCGGGUUCGAGUCCCGUACGGAACG | ≤ 0.5 |
| GUUCCGUUGGCGUAAUGGUAACGGGUCUUCCUCCUAAGGAGAAGACUGCGGGUUCGAGUCCCGUACGGAACG | 0.521 |
| GUUCCGUUGGCGUAAUGGUAACGGGUUCCCCUCCUAAGGAGAAGACUGCGGGUUCGAGUCCCGUACGGAACG | ≤ 0.5 |
| GUUCCGUUGGCGUAAUGGUAACGGGUCUCCCUGCUAAGGAGAAGACUGCGGGUUCGAGUCCCGUAUGGAACG | ≤ 0.5 |

| Variant | yeast fitness |
| --- | --- |
| GUUCCGUUGGCGUAAUGGUAACGGGUCUCACUCCUAAGGAGAAGACCGCGGGUUCGAGUCCCGUACGGAACG | 0.586 |
| GUUCCGUUGGCGUAAUGGUAACGGGUCUCUCUCCUAAGGGGAAAACCGCGCGUUCGAGUCCCGUACGGAACG | ≤ 0.5 |
| GUUCCGUUGGCGUAAUGGUAACGGGUCUCCUUCCUAAGGAGAAGACUGCCGGUUCGAGUCCCGUACGGAACG | 0.56 |
| GUUCCGUUGGCGUAAUGGUAACGGGUCUCCUUCCUAAGGAGAAGACUAUGGGUUCGAGUCCCGUACGGAACG | 0.785 |
| GUUCCGUUGGCGUAAUGGUAACGGGUCUCGCUCCUAAGGAGAAGACUGCGGGUUGGAGUCCCGUACGGAACG | ≤ 0.5 |
| GUUCCGUUGGCGUAAUGGUAACGGGUCUCUCUCUUAAGGAGAAGACUGCGGGUUCGAGUCCCGUACGGAACG | ≤ 0.5 |
| GUUCCGUUGGCGUAAUGGUAACGGGUGUCCCUCCUAAGGAGAAGACUGCGGGUUCGAGUUCCGUACGGAACG | 0.8 |
| GUUCCGUUGGCGUAAUGGUAACGGGUGUCCCUCCUAAGGAGAAGCCUGCGGGUUCGAGUCCCGUACGGAACG | ≤ 0.5 |
| GUUCCGUUGGCGUAAUGGUAACGGGUCUCACUCCUAAGGAGAAGAUUGCGGCUUCGAGUCCCGUACGGAACG | ≤ 0.5 |
| GUUCCGUUGGCGUAAUGGUAACGGGUCUCCGUCCUAAGGAGAAGACUGCGGGUUCGAGUCCCGUACGAAUCG | ≤ 0.5 |
| GUUCCGUUGGCGUAAUGGUAACGGGUCUCCUUCCUAAGGAGAAGACUGCGGGUUCGAGUCUCGUACGGAACG | ≤ 0.5 |
| GUUCCGUUGGCGUAAUGGUAACGGGUCUCCCUGCUAAGGAGAAGACUGCGGGUUCGAGUCCCGUACGGAACG | 0.666 |
| GUUCCGUUGGCGUAAUGGUAACGGGUCUCCGUACUAAGGAGAAGACUGCCGGUUGGUGUCCUGUACGGAACG | ≤ 0.5 |
| GUUCCGUUGGCGUAAUGGUAACGGGUCUGCCUCCUAAGCAGAAGACUGCGGGUUCGAGUCCCGUACGGAACG | 0.513 |
| GUUCCGUUGGCGUAAUGGUAACGGGUCUCCGUCCUAAGGAGAAGACUGCGAGUUCGAGUCCCGUACGGAACG | ≤ 0.5 |
| GUUCCGUUGGCGUAAUGGUAACGGGUCUUCCUCCUAACGAGAAGACUGCGGGUUCGAGUCCCGUACGGAACG | 0.62 |
| GUUCCGUUGGCGUAAUGGUAACGGGUCUCUCUCUUAAGGAGAAGACUGCGGGUUAGAGUCCCGUACGGAACG | ≤ 0.5 |
| GUUCCGUUGGCGUAAUGGUAACGGGUCUCCUUCCUAAGGAGAAGACUGCGGGUUCGAGUGCCGUACGGAACG | ≤ 0.5 |
